# Measured values published in ChEMBL document CHEMBL4689842, “EUbOPEN Chemogenomics Library wave 1” (2021).
# System: HEK-293T
# Test: Multiplex assay against HEK293T;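 as to Population Tubulin-Different-Phenotype (%): share of the cells with healthy nuclei that show this phenotype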
# Type: toxicity, cell-based
# Conditions: human
# Summary of the method: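 Values for tubulin, mitochondrial-mass and membrane-permeability phenotypes are per cents of cells with healthy nuclei. These cells were identified by CellPathfinder machine-learning gating of live cells that had been stained at seeding with Hoechst33342, BioTracker Green Microtubule Cytoskeleton Dye, MitoTracker Red and Annexin V Alexa Fluor 680 and imaged on a CQ1 microscope at 37°C and 5% CO2 after compound addition. The gating first set Hoechst high-intensity objects apart from normal cells, then split normal cells into healthy, pyknosed or fragmented nuclei, and pyknosed cells into mitotic or apoptotic.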
# [1] = 12 h, 1 µM, compound concentration 1 uM, replicate 1
# [2] = 12 h, 1 µM, compound concentration 1 uM, replicate 2
# [3] = 12 h, 10 µM, compound concentration 10 uM, replicate 1
# [4] = 12 h, 10 µM, compound concentration 10 uM, replicate 2
# [5] = 24 h, 1 µM, compound concentration 1 uM, replicate 1
# [6] = 24 h, 1 µM, compound concentration 1 uM, replicate 2
# [7] = 24 h, 10 µM, compound concentration 10 uM, replicate 1
# [8] = 24 h, 10 µM, compound concentration 10 uM, replicate 2
# [9] = 48 h, 1 µM, compound concentration 1 uM, replicate 1
# [10] = 48 h, 1 µM, compound concentration 1 uM, replicate 2
# [11] = 48 h, 10 µM, compound concentration 10 uM, replicate 1
# [12] = 48 h, 10 µM, compound concentration 10 uM, replicate 2
smiles,measurement,setting,value
Cc1cccc(CN2CCN(C(c3ccccc3)c3ccc(Cl)cc3)CC2)c1.Cl.Cl (configuration not stated),Population Apoptotic (%),[1],52%
same,Population Fragmented Nuclei (%),[1],13%
same,Population Healthy Nuclei (%),[1],25%
same,Population Hoechst High Intensity Objects (%),[1],19%
same,Population Membrane Permeable-Phenotype (%),[1],0%
same,Population Mitochondria Different-Phenotype (%),[1],73%
same,Population Mitotic Cells (%),[1],47%
same,Population Normal (%),[1],80%
same,Population Pyknosed Nuclei (%),[1],60%
same,Population Tubulin-Different-Phenotype (%),[1],39%
same,Total Cell Count,[1],198
same,Population Apoptotic (%),[2],9%
same,Population Fragmented Nuclei (%),[2],6%
same,Population Healthy Nuclei (%),[2],48%
same,Population Hoechst High Intensity Objects (%),[2],3%
same,Population Membrane Permeable-Phenotype (%),[2],10%
same,Population Mitochondria Different-Phenotype (%),[2],25%
same,Population Mitotic Cells (%),[2],90%
same,Population Normal (%),[2],96%
same,Population Pyknosed Nuclei (%),[2],44%
same,Population Tubulin-Different-Phenotype (%),[2],18%
same,Total Cell Count,[2],170
same,Population Apoptotic (%),[3],69%
same,Population Fragmented Nuclei (%),[3],10%
same,Population Healthy Nuclei (%),[3],40%
same,Population Hoechst High Intensity Objects (%),[3],16%
same,Population Membrane Permeable-Phenotype (%),[3],3%
same,Population Mitochondria Different-Phenotype (%),[3],96%
same,Population Mitotic Cells (%),[3],30%
same,Population Normal (%),[3],83%
same,Population Pyknosed Nuclei (%),[3],49%
same,Population Tubulin-Different-Phenotype (%),[3],85%
same,Total Cell Count,[3],255
same,Population Apoptotic (%),[4],42%
same,Population Fragmented Nuclei (%),[4],8%
same,Population Healthy Nuclei (%),[4],38%
same,Population Hoechst High Intensity Objects (%),[4],3%
same,Population Membrane Permeable-Phenotype (%),[4],6%
same,Population Mitochondria Different-Phenotype (%),[4],73%
same,Population Mitotic Cells (%),[4],57%
same,Population Normal (%),[4],96%
same,Population Pyknosed Nuclei (%),[4],53%
same,Population Tubulin-Different-Phenotype (%),[4],69%
same,Total Cell Count,[4],206
same,Population Apoptotic (%),[5],51%
same,Population Fragmented Nuclei (%),[5],11%
same,Population Healthy Nuclei (%),[5],33%
same,Population Hoechst High Intensity Objects (%),[5],17%
same,Population Membrane Permeable-Phenotype (%),[5],1%
same,Population Mitochondria Different-Phenotype (%),[5],73%
same,Population Mitotic Cells (%),[5],48%
same,Population Normal (%),[5],82%
same,Population Pyknosed Nuclei (%),[5],55%
same,Population Tubulin-Different-Phenotype (%),[5],43%
same,Total Cell Count,[5],204
same,Population Apoptotic (%),[6],10%
same,Population Fragmented Nuclei (%),[6],6%
same,Population Healthy Nuclei (%),[6],66%
same,Population Hoechst High Intensity Objects (%),[6],4%
same,Population Membrane Permeable-Phenotype (%),[6],7%
same,Population Mitochondria Different-Phenotype (%),[6],26%
same,Population Mitotic Cells (%),[6],89%
same,Population Normal (%),[6],95%
same,Population Pyknosed Nuclei (%),[6],26%
same,Population Tubulin-Different-Phenotype (%),[6],33%
same,Total Cell Count,[6],221
same,Population Apoptotic (%),[7],75%
same,Population Fragmented Nuclei (%),[7],11%
same,Population Healthy Nuclei (%),[7],41%
same,Population Hoechst High Intensity Objects (%),[7],15%
same,Population Membrane Permeable-Phenotype (%),[7],0%
same,Population Mitochondria Different-Phenotype (%),[7],96%
same,Population Mitotic Cells (%),[7],24%
same,Population Normal (%),[7],84%
same,Population Pyknosed Nuclei (%),[7],46%
same,Population Tubulin-Different-Phenotype (%),[7],87%
same,Total Cell Count,[7],274
same,Population Apoptotic (%),[8],59%
same,Population Fragmented Nuclei (%),[8],6%
same,Population Healthy Nuclei (%),[8],56%
same,Population Hoechst High Intensity Objects (%),[8],3%
same,Population Membrane Permeable-Phenotype (%),[8],6%
same,Population Mitochondria Different-Phenotype (%),[8],87%
same,Population Mitotic Cells (%),[8],40%
same,Population Normal (%),[8],96%
same,Population Pyknosed Nuclei (%),[8],37%
same,Population Tubulin-Different-Phenotype (%),[8],81%
same,Total Cell Count,[8],246
same,Population Apoptotic (%),[9],49%
same,Population Fragmented Nuclei (%),[9],18%
same,Population Healthy Nuclei (%),[9],34%
same,Population Hoechst High Intensity Objects (%),[9],17%
same,Population Membrane Permeable-Phenotype (%),[9],2%
same,Population Mitochondria Different-Phenotype (%),[9],47%
same,Population Mitotic Cells (%),[9],50%
same,Population Normal (%),[9],82%
same,Population Pyknosed Nuclei (%),[9],47%
same,Population Tubulin-Different-Phenotype (%),[9],34%
same,Total Cell Count,[9],244
same,Population Apoptotic (%),[10],15%
same,Population Fragmented Nuclei (%),[10],10%
same,Population Healthy Nuclei (%),[10],75%
same,Population Hoechst High Intensity Objects (%),[10],4%
same,Population Membrane Permeable-Phenotype (%),[10],5%
same,Population Mitochondria Different-Phenotype (%),[10],7%
same,Population Mitotic Cells (%),[10],84%
same,Population Normal (%),[10],95%
same,Population Pyknosed Nuclei (%),[10],13%
same,Population Tubulin-Different-Phenotype (%),[10],20%
same,Total Cell Count,[10],397
same,Population Apoptotic (%),[11],61%
same,Population Fragmented Nuclei (%),[11],13%
same,Population Healthy Nuclei (%),[11],55%
same,Population Hoechst High Intensity Objects (%),[11],12%
same,Population Membrane Permeable-Phenotype (%),[11],2%
same,Population Mitochondria Different-Phenotype (%),[11],89%
same,Population Mitotic Cells (%),[11],38%
same,Population Normal (%),[11],87%
same,Population Pyknosed Nuclei (%),[11],31%
same,Population Tubulin-Different-Phenotype (%),[11],83%
same,Total Cell Count,[11],309
same,Population Apoptotic (%),[12],44%
same,Population Fragmented Nuclei (%),[12],7%
same,Population Healthy Nuclei (%),[12],68%
same,Population Hoechst High Intensity Objects (%),[12],4%
same,Population Membrane Permeable-Phenotype (%),[12],4%
same,Population Mitochondria Different-Phenotype (%),[12],67%
same,Population Mitotic Cells (%),[12],55%
same,Population Normal (%),[12],95%
same,Population Pyknosed Nuclei (%),[12],24%
same,Population Tubulin-Different-Phenotype (%),[12],71%
same,Total Cell Count,[12],355
